# Read-outs that look alike come from different tables or passages of the source.
# How the values were obtained:
# [1] = system: ROCK activity (MYPT1 phosphorylation); test: MYPT1 Thr696 phosphorylation in brain and heart after systemic administration; type: in vivo, mice; details: 10 mg/kg, intraperitoneal
# [2] = Pharmacokinetic study: plasma and brain concentrations after oral gavage; type: in vivo, mice; details: for AUC(0-t) / Cmax / k el: male, C57BL/6, mouse, po
# Method in brief: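 Male mice received 100 or 200 mg/kg twice daily by orogastric gavage, five doses. Each time point, from just before the last dose, used a separate group (n = 5). Jugular blood went into K3 EDTA tubes and was spun at 1000 g for 3 min at 4°C. Brains were harvested after saline perfusion. Samples were stored at −80°C and assayed by high-resolution MS. Noncompartmental analysis used best-fit λz, plus one-compartment zero- or first-order models. Brain/plasma exposure was taken as the AUC ratio.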
# [3] = system: ROCK1; details: read-out: ROCK1 IC50; cited from earlier work
# [4] = system: focal cerebral ischemia (permanent fMCAO)
# [5] = Systemic physiological parameters; type: in vivo, mice; details: 200 mg/kg
# [6] = healthy volunteers; ref Surface Logix, Brighton, MA; cited from earlier work
# [7] = system: ROCK2; details: read-out: ROCK2 IC50; cited from earlier work
# [8] = biological target: recombinant ROCK2 (Homo sapiens, UniProt O75116); test: Recombinant ROCK2 radiometric enzyme assay; type: biochemical; details: versus ATP (Fig. 1B)
# [9] = system: cortical perfusion during dMCAO; test: Distal middle cerebral artery occlusion; type: in vivo, mice; details: 200 mg/kg 90 min before dMCAO, laser speckle flowmetry
# Method in brief: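 Male mice (25–30 g) given test compound or vehicle (0.4% methylcellulose) by orogastric gavage. […] Mice were intubated, mechanically ventilated and femoral-artery catheterized for blood pressure and blood sampling. Cortical perfusion was imaged by laser speckle through intact skull. Per-pixel CBF was taken relative to preischemic baseline. Areas with residual CBF ≤20%, 21–30% and 31–40% were thresholded.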
# [10] = biological target: recombinant ROCK1 (Homo sapiens, UniProt Q13464); test: Recombinant ROCK1 radiometric enzyme assay; type: biochemical; details: concentrations up to 10 μmol/L, recombinant enzyme system
# [11] = system: focal cerebral ischemia (transient fMCAO)
# [12] = system: endothelial cells; details: cited from earlier work
# [13] = plasma, one-compartment first-order kinetic absorption model, 100 mg/kg
# [14] = permanent ischemia, 1 h postischemic onset, 200 mg/kg, sacrifice at 24 h
# [15] = aged (12 months) mice, 1 h postischemic onset, 200 mg/kg
# [16] = diabetic (db/db) mice, 1 h postischemic onset, 200 mg/kg
# [17] = dose response, 24 h preischemic onset, 100 mg/kg every 12 h
# [18] = dose response, 24 h preischemic onset, 200 mg/kg every 12 h
# [19] = dose response, 24 h preischemic onset, 300 mg/kg every 12 h
# [20] = female mice, 1 h postischemic onset, 200 mg/kg
# [21] = therapeutic window, 1 h postischemic onset, 200 mg/kg
# [22] = therapeutic window, 3 h postischemic onset, 200 mg/kg
# [23] = therapeutic window, 6 h postischemic onset, 200 mg/kg
# recombinant ROCK1, sequence (Q13464 76-338 limits assumed): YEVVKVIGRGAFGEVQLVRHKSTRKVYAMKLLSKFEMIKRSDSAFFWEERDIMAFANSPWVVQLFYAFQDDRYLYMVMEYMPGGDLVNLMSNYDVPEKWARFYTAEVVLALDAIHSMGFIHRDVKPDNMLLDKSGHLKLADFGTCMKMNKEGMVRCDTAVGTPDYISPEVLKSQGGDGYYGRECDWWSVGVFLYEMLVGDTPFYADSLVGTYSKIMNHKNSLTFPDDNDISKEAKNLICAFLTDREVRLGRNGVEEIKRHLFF
# recombinant ROCK2, sequence (O75116 92-354 limits assumed): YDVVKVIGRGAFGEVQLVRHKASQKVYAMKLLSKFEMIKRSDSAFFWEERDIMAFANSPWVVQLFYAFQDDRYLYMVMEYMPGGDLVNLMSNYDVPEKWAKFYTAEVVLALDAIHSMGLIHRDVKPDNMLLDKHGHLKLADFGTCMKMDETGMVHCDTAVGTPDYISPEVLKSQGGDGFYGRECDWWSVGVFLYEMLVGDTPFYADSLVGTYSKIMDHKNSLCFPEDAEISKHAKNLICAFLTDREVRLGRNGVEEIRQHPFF
smiles,measurement,setting,value
O=c1[nH]ccc2c(S(=O)(=O)N3CCCNCC3)cccc12 [hydroxyfasudil],"ROCK activity measured by MYPT1 phosphorylation, relative to effect of KD025",[1],comparable
CC(C)NC(=O)COc1cccc(-c2nc(Nc3ccc4[nH]ncc4c3)c3ccccc3n2)c1 [KD025],λ2 (slope of the log-linear terminal phase),"[2]; brain, non-compartmental analysis, 100 mg/kg every 12 h, five doses, oral gavage",0.31 1/h
same,A (absorption),"[2]; brain, one-compartment first-order kinetic absorption model, 100 mg/kg",0.67 µg/mL
same,AUC(0-t),"[2]; brain, 100 mg/kg",2280 ng·h/mL
same,Cmax,"[2]; brain, 100 mg/kg",540 ng/mL
same,k el,"[2]; brain, 100 mg/kg",8.89e-05 s⁻¹
same,AUC(0-t),"[2]; plasma, 100 mg/kg",42300 ng·h/mL
same,Cmax,"[2]; plasma, 100 mg/kg",7280 ng/mL
same,k el,"[2]; plasma, 100 mg/kg",5e-05 s⁻¹
same,A (absorption),[2]; [13],9.16 µg/mL
same,Ka (absorption rate constant),[2]; [13],2.23 h⁻¹
same,V,[2]; [13],11.90 L
same,IC50,[3],24 µM
same,efficacy on infarct volume in permanent ischemia,"[4]; 200 mg/kg starting 1 h after permanent fMCAO, infarct volume at 24 h",lost its efficacy
same,Mortality,[4]; [14],6/15
same,Weight loss,[4]; [14],3.5 ± 0.3 g
same,arterial blood pressure lower compared with vehicle,[5],8%
same,HR,"[5]; N = 5 mice, mean ± SEM",618 ± 19 bpm
same,pCO2,"[5]; N = 5 mice, mean ± SEM",29 ± 2 mmHg
same,pO2,"[5]; N = 5 mice, mean ± SEM",135 ± 13 mmHg
same,BP,"[5]; N = 5 mice, mean ± SEM, P = 0.06 versus vehicle",77 ± 3 mmHg
same,pH,"[5]; arterial, N = 5 mice, mean ± SEM",7.36 ± 0.02
same,side effects in phase I study,[6],no major side effects
same,mode of ROCK2 inhibition,[8],competitive with ATP
same,area of perfusion defect versus vehicle,[9],significantly reduced
same,effect on ROCK1 enzymatic activity,[10],little effect
same,tissue loss in the ipsilateral hemisphere versus vehicle,"[11]; 200 mg/kg twice a day for 36 h starting 1 h after ischemia onset, measured 4 weeks after ischemia",significantly reduced
same,efficacy on infarct volume,"[11]; 200 mg/kg, treatment started 6 h after ischemia onset",completely lost
same,infarct volume reduction,"[11]; 200 mg/kg, treatment starting 1 h after onset of fMCAO",34%
same,infarct volume reduction,"[11]; 200 mg/kg, treatment starting 3 h after onset of fMCAO",26%
same,adverse effects observed,[11]; 300 mg/kg dose level,increased incidence of vomiting and respiratory difficulties
same,infarct volume reduction,"[11]; aged (12 months) male mice, 200 mg/kg starting 1 h after fMCAO",34%
same,Mortality,[11]; [15],2/8
same,Weight loss,[11]; [15],3.4 ± 0.6 g
same,Mortality,[11]; [16],0/8
same,Weight loss,[11]; [16],3.8 ± 0.3 g
same,Mortality,[11]; [17],0/6
same,Weight loss,[11]; [17],4.3 ± 0.6 g
same,Mortality,[11]; [18],1/8
same,Weight loss,[11]; [18],3.5 ± 0.4 g
same,Mortality,[11]; [19],2/9
same,Weight loss,[11]; [19],4.5 ± 0.5 g
same,infarct volume reduction,"[11]; female mice, 200 mg/kg starting 1 h after fMCAO",42%
same,Mortality,[11]; [20],0/9
same,Weight loss,[11]; [20],3.5 ± 0.4 g
same,effect on infarct volume in combination with atorvastatin,"[11]; mouse, in vivo",did not show an additive or synergistic effect
same,therapeutic window of efficacy,"[11]; mouse, in vivo",at least 3 h
same,"neurological deficits, 5-point scoring system","[11]; preischemic treatment, assessed at 48 h prior to sacrifice",ameliorated
same,Mortality,[11]; [21],1/9
same,Weight loss,[11]; [21],5.7 ± 0.2 g
same,Mortality,[11]; [22],0/15
same,Weight loss,[11]; [22],5.2 ± 0.2 g
same,Mortality,[11]; [23],1/8
same,Weight loss,[11]; [23],5.6 ± 0.3 g
same,"incidence of hemorrhagic transformation, semi-quantitative grading",[11]; transient fMCAO model (Fig. S1),did not detect an increase
same,infarct volume reduction,"[11]; type 2 diabetic db/db mice, 200 mg/kg starting 1 h after fMCAO",32%

# Source: article PMC3900310 (Annals of Clinical and Translational Neurology, 2013)
